Substrate in series [1]: NCCC(=O)c1ccccc1N
Briefly: (§1) Michaelis-Menten constant against MAO B. On the set-up: species or system Bos taurus. The gist of the method: (§2)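 Beef liver MAO B, purified. Initial oxidation rates measured polarographically at 30 °C in sodium phosphate buffer, pH 7.2, with 0.2% (w/v) Brij-35. The reaction was started by adding enzyme, dosed so rates were measurable within 60-120 s. Vmax came from double-reciprocal plots. Turnover number was Vmax per flavin content. Flavin content came from the optical density change on anaerobic reduction by benzylamine.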

Substrate in series [2]: CN1CC=C(Cc2ccc3ccccc3c2)CC1
The description is as §1. Details: species or system Bos taurus. The method, boiled down:
as §2

Substrate in series [3]: CN1CC=C(Cc2ccccc2)CC1
The series is described as §1. Details: species or system Bos taurus. The gist of the method:
as §2

Substrate in series [4]: CN1CC=C(c2cccc3ccccc23)CC1
The description is as §1. Details: species or system Bos taurus. The method, boiled down:
as §2

Substrate in series [5]: CN1CC=C(CCc2ccsc2)CC1
The description is as §1. On the set-up: species or system Bos taurus. The method, boiled down:
as §2

Substrate in series [6]: CN1CC=C(c2ccsc2)CC1
Described as §1. Details: species or system Bos taurus. The method, boiled down: as §2

Substrate in series [7]: CN1CC=C(CCc2ccccc2)CC1
The series is described as §1. On the set-up: species or system Bos taurus. The method, boiled down: as §2

Substrate in series [8]: CN1CC=C(Cc2ccsc2)CC1
The series is described as §1. On the set-up: species or system Bos taurus. The gist of the method: as §2

Substrate in series [9]: CN1CC=C(CCc2cccc3ccccc23)CC1
Described as §1. On the set-up: species or system Bos taurus. The gist of the method:
as §2

Substrate in series [10]: CN1CC=C(Cc2cccc3ccccc23)CC1
The series is described as §1. Details: species or system Bos taurus. The gist of the method: as §2

Substrate in series [11]: CN1CC=C(CCc2ccc3ccccc3c2)CC1
Described as §1. On the set-up: species or system Bos taurus. The method, boiled down:
as §2

Substrate in series [12]: CN1CC=C(c2ccc3ccccc3c2)CC1
The description is as §1. On the set-up: species or system Bos taurus. The method, boiled down: as §2

Substrate in series [13]: CN1CC=C(CCc2cccs2)CC1
The series is described as §1. On the set-up: species or system Bos taurus. The method, boiled down:
as §2

Substrate in series [14]: CN1CC=C(c2cccs2)CC1
The description is as §1. On the set-up: species or system Bos taurus. The method, boiled down: as §2

Substrate in series [15]: CN1CC=C(Cc2cccs2)CC1
The series is described as §1. Details: species or system Bos taurus. The method, boiled down:
as §2

Substrate in series [16]: NCc1ccccc1
The description is as §1. Details: species or system Bos taurus. The method, boiled down: as §2

Substrate in series [17]: NCCC(=O)c1ccccc1N
Briefly: (§3) Michaelis-Menten constant against MAO A. The method, boiled down: (§4)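 Human liver MAO A expressed in yeast, purified. Initial oxidation rates measured polarographically (O2 uptake) at 30 °C in sodium phosphate buffer, pH 7.2, with 0.2% (w/v) Brij-35. Enzyme was added last to start the reaction, and its amount was set so rates were read within 60-120 s. Vmax came from double-reciprocal plots. TN was Vmax divided by flavin content. Flavin content was found from the optical density change on anaerobic reduction by kynuramine.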

Substrate in series [18]: CN1CC=C(Cc2ccc3ccccc3c2)CC1
The series is described as §3. The method, boiled down:
as §4

Substrate in series [19]: CN1CC=C(Cc2ccccc2)CC1
Described as §3. The method, boiled down: as §4

Substrate in series [20]: CN1CC=C(c2cccc3ccccc23)CC1
The description is as §3. The gist of the method:
as §4

Substrate in series [21]: CN1CC=C(CCc2ccsc2)CC1
The series is described as §3. The method, boiled down: as §4

Substrate in series [22]: CN1CC=C(c2ccsc2)CC1
The series is described as §3. The method, boiled down:
as §4

Substrate in series [23]: CN1CC=C(CCc2ccccc2)CC1
The description is as §3. The method, boiled down: as §4

Substrate in series [24]: CN1CC=C(Cc2ccsc2)CC1
Described as §3. The gist of the method:
as §4

Substrate in series [25]: CN1CC=C(CCc2cccc3ccccc23)CC1
Described as §3. The gist of the method: as §4

Substrate in series [26]: CN1CC=C(Cc2cccc3ccccc23)CC1
The description is as §3. The method, boiled down:
as §4

Substrate in series [27]: CN1CC=C(CCc2ccc3ccccc3c2)CC1
The series is described as §3. The method, boiled down: as §4

Substrate in series [28]: CN1CC=C(c2ccc3ccccc3c2)CC1
Described as §3. The method, boiled down: as §4

Substrate in series [29]: CN1CC=C(CCc2cccs2)CC1
The description is as §3. The gist of the method: as §4

Substrate in series [30]: CN1CC=C(c2cccs2)CC1
Described as §3. The gist of the method:
as §4

Substrate in series [31]: CN1CC=C(Cc2cccs2)CC1
The description is as §3. The method, boiled down: as §4

Substrate in series [32]: NCc1ccccc1
Described as §3. The gist of the method: as §4

One may read the Km as the substrate concentration at which the rate is half of its maximum.

B1: Amine oxidase [flavin-containing] B (Bos taurus) (protein)
chain: MSSKCDVVVVGGGISGMAAAKLLHDSGLNVIVLEARDRVGGRTYTLRNQKVKYVDLGGSYVGPTQNHILRLSKELGLETYKVNEVERLIHHTKGKSYPFRGSFPSVWNPITYLDHNNLWRTMDDMGREIPSDAPWKAPLAEQWDLMTMKELLDKICWTESSKQLAILFVNLCVTAEIHEVSALWFLWYVKQCGGTTRIFSTSNGGQERKFVGGSGQVSERIMDLLGDRVKLERPVIHIDQTGENVLVETLNHELYEAKYVISAVPPVLGMKIHFNPPLPMMRNQLITRVPLGSVIKSIVYYKEPFWRNMDYCGSMIIEGEEAPVAYALDDTKPDGSYPAIIGFILAHKARKLARLTKEERLKKLCDLYAKVLGSQEALHPVHYEEKNWCEEQYSGGCYTSYFPPGIMTQYGRVLRQPVGRIYFAGTETATHWSGYMEGAVEAGERAAREILHAMGKIPEDEIWLPEPESVDVPAKPITTTFLQRHLPSVPGLLKLIGLTTIFSATALGFLAHKRGLLVRI
As for B1, the Km came to 84 µM in series [1]; 840 µM in series [2]; 154 µM in [3]; 110 µM in series [4]; 57 µM in series [5]; 26 µM in [6]. Further, the Km amounted to 54 µM in series [7]; 195 µM in series [8]; 1280 µM in series [9]; 850 µM in [10]; 1030 µM in series [11]; 730 µM in [12]. Also, the Km in series [13] was 49 µM; in series [14], 168 µM; in series [15], 102 µM; in series [16], 290 µM.

B2: Amine oxidase [flavin-containing] A (Homo sapiens) (protein)
chain: MENQEKASIAGHMFDVVVIGGGISGLSAAKLLTEYGVSVLVLEARDRVGGRTYTIRNEHVDYVDVGGAYVGPTQNRILRLSKELGIETYKVNVSERLVQYVKGKTYPFRGAFPPVWNPIAYLDYNNLWRTIDNMGKEIPTDAPWEAQHADKWDKMTMKELIDKICWTKTARRFAYLFVNINVTSEPHEVSALWFLWYVKQCGGTTRIFSVTNGGQERKFVGGSGQVSERIMDLLGDQVKLNHPVTHVDQSSDNIIIETLNHEHYECKYVINAIPPTLTAKIHFRPELPAERNQLIQRLPMGAVIKCMMYYKEAFWKKKDYCGCMIIEDEDAPISITLDDTKPDGSLPAIMGFILARKADRLAKLHKEIRKKKICELYAKVLGSQEALHPVHYEEKNWCEEQYSGGCYTAYFPPGIMTQYGRVIRQPVGRIFFAGTETATKWSGYMEGAVEAGERAAREVLNGLGKVTEKDIWVQEPESKDVPAVEITHTFWERNLPSVSGLLKIIGFSTSVTALGFVLYKYKLLPRS
For B2, the Km in [17] is 170 µM; in series [18], 36 µM; in series [19], 66 µM; in [20], 74 µM; in [21] it was 130 µM; in series [22], 102 µM. Also, the Km in [23] was 120 µM; in [24] it was 136 µM; in series [25], 76 µM; in series [26], 167 µM; in [27], 43 µM; in series [28], 4.6 µM. In addition, the Km is 108 µM in series [29], 188 µM in series [30], 48 µM in series [31] and 780 µM in series [32].

The values are drawn from ChEMBL document CHEMBL1127042, “Molecular size and flexibility as determinants of selectivity in the oxidation of N-methyl-4-phenyl-1,2,3,6-tetrahydropyridine analogs by monoamine oxidase A and B” (J Med Chem, 1993).
